Source: PubChem BioAssay (Johns Hopkins Ion Channel Center)
Rows were chosen to be rich in hits. Some 3.5% of all compounds tested hit in one or more screens of this group.
RGS4 pot: potentiators or activators of RGS4 | AID 463111 | B-score at 10 µM | HEK293 M3R/inducible RGS4, carbachol calcium flux Fluo4; active compounds read low | hit rate 0.92% among 310,000;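 active means B-score of the integrated calcium signal more than 4 SD below the library mean, with starting fluorescence not abnormally high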;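 further: negative B-score means reduced calcium response which marks RGS4 activation or potentiation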
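Material: M3R-expressing HEK293 line, RGS4 induced by doxycycline | Schedule: Overnight RGS4 induction, 30 min dye load 37 °C, 20 min compound RT | Measured by: Fluo4 fluorescence kinetic imaging of calcium | Read-out: Integrated calcium ratio converted to B score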
MrgX1 allo act: human MrgX1 positive allosteric modulation, primary screen. MrgX1-HEK293, Fluo-4 calcium flux, FDSS; active compounds read high. B-score at 10 µM. hit rate 0.63% among 310,000. AID 588675;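 active means plate-corrected calcium response at least 3 library SD above typical, normal starting fluorescence, not activating the receptor alone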;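 further: compound read alongside a low EC10 to EC30 dose of BAM8-22 agonist; peak minus trough fluorescence over baseline measured at the second addition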
Target sequence (Q96LB2 whole entry, looked up): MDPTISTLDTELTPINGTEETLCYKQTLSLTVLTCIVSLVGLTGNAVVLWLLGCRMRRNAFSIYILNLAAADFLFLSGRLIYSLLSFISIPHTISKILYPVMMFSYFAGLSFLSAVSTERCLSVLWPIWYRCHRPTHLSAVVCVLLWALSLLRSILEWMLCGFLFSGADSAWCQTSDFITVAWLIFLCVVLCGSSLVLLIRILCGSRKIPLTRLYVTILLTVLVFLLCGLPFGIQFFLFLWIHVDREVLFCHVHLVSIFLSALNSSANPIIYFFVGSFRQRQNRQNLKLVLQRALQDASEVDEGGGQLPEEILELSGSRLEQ
RGS4 inh: human RGS4 inhibition; P49798; HEK293 M3R/RGS4 inducible, Fluo-4 calcium flux; active compounds read high; triggered by carbachol at its EC20; B-score at 10 µM; hit rate 0.45% among 310,000; AID 463165;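 active means B-score, a plate-corrected calcium signal, over three deviations above library mean, with baseline fluorescence within five deviations of library mean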;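 further: RGS4 expression induced by doxycycline in cells with stable M3 receptor; B-score is computed from the integrated fluorescence ratio over baseline after carbachol; higher B-score means a larger calcium signal and so more RGS4 inhibition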
Target sequence (P49798 whole entry, looked up): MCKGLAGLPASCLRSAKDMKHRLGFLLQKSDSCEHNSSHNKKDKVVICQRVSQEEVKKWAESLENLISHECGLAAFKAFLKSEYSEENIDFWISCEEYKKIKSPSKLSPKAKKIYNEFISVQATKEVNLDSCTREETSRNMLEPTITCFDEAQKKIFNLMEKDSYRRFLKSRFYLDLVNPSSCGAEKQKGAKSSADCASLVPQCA
MrgX1 ag: human MrgX1 receptor agonism, primary screen; AID 588627; B-score at 10 µM; hit rate 0.44% among 310,000; Q96LB2; MrgX1-HEK293 cells, Fluo-4 calcium fluorescence, agonist mode; active compounds read high;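 active means calcium response B-score plate-corrected fluorescence ratio at least 3 library SD, with starting fluorescence B-score inside 5 SD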
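Test system: HEK293 cells stably expressing human MrgX1 receptor; amount: 15,000 cells per well; doses: compound delivered in addition one of three; times: overnight plating before 1 h dye loading; detection: Fluo-4 NW calcium-flux fluorescence, kinetic read; read-out basis: B-scored fluorescence response ratio; controls: positive and negative controls per plate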
MrgX1 antagonist: blocks BAM8-22 activation of human MrgX1 receptor; Q96LB2; hit rate 1.3% among 310,000; MRGX1-HEK293 calcium flux, Fluo-4, BAM8-22 antagonism; active compounds read low; B-score at 10 µM;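 active means calcium-response B-score plate-corrected more than 3 library SD below zero, starting fluorescence within 5 deviations, no agonist response on first addition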;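 further: peak minus trough fluorescence over baseline after final BAM8-22 challenge near maximal dose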
MrgX1 allo conf: human MrgX1 positive allosteric modulation, re-confirmation. AID 602413. shares compounds with MrgX1 allo act. MrgX1-HEK293, Fluo-4 calcium fluorescence, FDSS. hit rate 13% among 1,200. activation (ratio percentage), % at 10 µM;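 active means ratio at least 3 SD above the weak peptide control, stable starting fluorescence, no direct agonism earlier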;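 further: compound followed by low BAM8-22 agonist challenge near EC20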
HEK293 Ca flux: MrgX1 antagonist counter-screen hit in parental HEK293 cells; shares compounds with MrgX1 antagonist; Fluo-4 calcium fluorescence, FDSS; fluorescence ratio F(max-min)/F0 at 10 µM; hit rate 2% among 4,000;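 active means duplicate-averaged calcium fluorescence ratio at least three times the standard deviation of buffer wells, a nonspecific response in parental cells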
HEK293 Ca counter: MrgX1 allosteric activator counter-screen hit in parental HEK293 cells; shares compounds with MrgX1 antagonist; parental HEK293 calcium flux, Fluo-4 fluorescence ratio; active compounds read high; fluorescence ratio F(max-min)/F0 at 10 µM; hit rate 0.4% among 4,000;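 active means calcium fluorescence ratio, averaged over duplicates, at least 3 SD of the buffer-well ratio, meaning a nonspecific response in receptor-free cells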;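 further: untransfected parental HEK293 lacking MrgX1 used as counterscreen for MrgX1 allosteric activators; fluorescence change taken during the second addition on a kinetic imager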
HEK293 Ca cntr2: activity in parental HEK293 cells lacking MrgX1 receptor | hit rate 8.7% among 4,000 | Fluo-4 calcium fluorescence (FDSS); active compounds read high | AID 624115 | shares compounds with MrgX1 antagonist | fluorescence ratio F(max-min)/F0 at 10 µM;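 active means calcium fluorescence ratio at least three times the spread of buffer wells, meaning a non-specific response in parental cells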
* hit, by the source's call.

For CCc1nc2ccc(C(=O)N(C)CC(=O)Nc3ccc(Cl)c(C(F)(F)F)c3)cc2nc1CC the results were RGS4 pot inactive, MrgX1 allo act 13.7*, RGS4 inh inactive, MrgX1 ag inactive, MrgX1 antagonist inactive, MrgX1 allo conf inactive, HEK293 Ca flux inactive, HEK293 Ca counter inactive and HEK293 Ca cntr2 inactive.
For Cc1ccc(C)c(NC(=O)Cc2nc(CCl)cs2)c1 the results were RGS4 pot inactive, MrgX1 allo act inactive, RGS4 inh inactive, MrgX1 ag inactive and MrgX1 antagonist inactive.
`CCSC1=C(C#N)C(c2ccc(C)o2)CC(=O)N1` (stereo not given) gave RGS4 pot inactive, MrgX1 allo act inactive, RGS4 inh inactive, MrgX1 ag inactive and MrgX1 antagonist inactive.
Screening CC(C)CC(CO)N1CCN(C(=O)c2cccc(C(F)(F)F)c2)CCC1=O (stereo not given) returned RGS4 pot inactive, MrgX1 allo act 10.2*, RGS4 inh inactive, MrgX1 ag inactive, MrgX1 antagonist inactive, MrgX1 allo conf inactive, HEK293 Ca flux inactive, HEK293 Ca counter inactive and HEK293 Ca cntr2 inactive.
For O=C(CCc1nc(-c2ccccc2)c(-c2ccccc2)o1)OCc1ccc(Br)cc1 the results were RGS4 pot inactive, MrgX1 allo act 19.7*, RGS4 inh inactive, MrgX1 ag inactive, MrgX1 antagonist inactive, MrgX1 allo conf inactive, HEK293 Ca flux inactive, HEK293 Ca counter inactive and HEK293 Ca cntr2 inactive.
For O=C(COC(=O)c1ccccc1SCC(=O)N1CCCC1)NCc1ccccc1 the results were RGS4 pot inactive, MrgX1 allo act inactive, RGS4 inh inactive, MrgX1 ag inactive and MrgX1 antagonist inactive.
For CCn1c(SCC(=O)Nc2ccc3c(c2)OCCO3)nnc1-c1ccco1 the results were RGS4 pot inactive, MrgX1 allo act inactive, RGS4 inh inactive, MrgX1 ag inactive and MrgX1 antagonist inactive.
N#Cc1ccc(-c2ccco2)nc1SCC(=O)c1ccc(Cl)cc1 was read as RGS4 pot inactive, MrgX1 allo act 8.42*, RGS4 inh inactive, MrgX1 ag inactive, MrgX1 antagonist inactive, MrgX1 allo conf inactive, HEK293 Ca flux 0.482*, HEK293 Ca counter inactive and HEK293 Ca cntr2 inactive.
Screening Fc1ccc(-c2csc(NC3=NCCC3)n2)cc1 returned RGS4 pot inactive, MrgX1 allo act 11.5*, RGS4 inh inactive, MrgX1 ag inactive, MrgX1 antagonist inactive, MrgX1 allo conf inactive, HEK293 Ca flux inactive, HEK293 Ca counter inactive and HEK293 Ca cntr2 inactive.
Cn1c(CN2CCCC2)nc2cc(NC(=O)c3ccc(Cl)cc3)ccc21 was read as RGS4 pot inactive, MrgX1 allo act 9*, RGS4 inh inactive, MrgX1 ag inactive, MrgX1 antagonist inactive, MrgX1 allo conf inactive, HEK293 Ca flux inactive, HEK293 Ca counter inactive and HEK293 Ca cntr2 inactive.
`O=C(COC(=O)c1ccc(NS(=O)(=O)c2ccc(Br)s2)cc1)NC1CCCC1` gave RGS4 pot inactive, MrgX1 allo act 18.8*, RGS4 inh inactive, MrgX1 ag inactive, MrgX1 antagonist inactive, MrgX1 allo conf inactive, HEK293 Ca flux inactive, HEK293 Ca counter inactive and HEK293 Ca cntr2 inactive.
Screening CC1(C)CC(=O)C2=C(C1)OC(N)=C(C#N)C2c1ccoc1 (stereo not given) returned RGS4 pot inactive, MrgX1 allo act inactive, RGS4 inh inactive, MrgX1 ag inactive and MrgX1 antagonist inactive.
For CS(=O)(=O)N(Cc1cc2ccccc2[nH]c1=O)C1CCCCC1 the results were RGS4 pot inactive, MrgX1 allo act 6.84*, RGS4 inh inactive, MrgX1 ag inactive, MrgX1 antagonist inactive, MrgX1 allo conf inactive, HEK293 Ca flux inactive, HEK293 Ca counter inactive and HEK293 Ca cntr2 inactive.
Cc1nc(Oc2ccccc2)c2oc3ccccc3c2n1 was read as RGS4 pot inactive, MrgX1 allo act 34.1*, RGS4 inh inactive, MrgX1 ag inactive, MrgX1 antagonist inactive, MrgX1 allo conf 24.9%*, HEK293 Ca flux inactive, HEK293 Ca counter inactive and HEK293 Ca cntr2 inactive.
For CCN(CC)S(=O)(=O)c1cccc(NC(=O)COC(=O)C2CC3C=CC2C3)c1 (stereo not given) the results were RGS4 pot inactive, MrgX1 allo act 6.52*, RGS4 inh inactive, MrgX1 ag inactive, MrgX1 antagonist inactive, MrgX1 allo conf inactive, HEK293 Ca flux inactive, HEK293 Ca counter inactive and HEK293 Ca cntr2 inactive.
CCOCC(=O)Nc1ccc(S(=O)(=O)Nc2nccs2)cc1 was read as RGS4 pot inactive, MrgX1 allo act inactive, RGS4 inh inactive, MrgX1 ag inactive and MrgX1 antagonist inactive.
Cc1cccc(Oc2sc(C(=O)c3ccccc3)c(N)c2C#N)c1 was read as MrgX1 allo act inactive, MrgX1 ag inactive and MrgX1 antagonist inactive.
Screening Cc1ccc(N=C2C(=O)Nc3ccc(Br)cc32)cc1 returned RGS4 pot inactive, MrgX1 allo act inactive, RGS4 inh inactive, MrgX1 ag inactive and MrgX1 antagonist inactive.
Screening O=C(CN1CCC(O)(c2cccc(F)c2)CC1)NCCc1c[nH]c2ccccc12 returned RGS4 pot inactive, MrgX1 allo act 7.64*, RGS4 inh inactive, MrgX1 ag inactive, MrgX1 antagonist inactive, MrgX1 allo conf inactive, HEK293 Ca flux inactive, HEK293 Ca counter inactive and HEK293 Ca cntr2 inactive.
For Nn1c(-c2ccc(O)cc2)nnc1-c1ccc(O)cc1 the results were RGS4 pot inactive, MrgX1 allo act inactive, RGS4 inh inactive, MrgX1 ag inactive and MrgX1 antagonist inactive.
Screening O=C1Nc2ccccc2C1=Nc1ccc(Cl)cc1 returned RGS4 pot inactive, MrgX1 allo act inactive, RGS4 inh inactive, MrgX1 ag inactive and MrgX1 antagonist inactive.
Screening COc1cccc(NC(=O)CN2C(=O)COc3ccc(Cl)cc32)c1 returned RGS4 pot inactive, MrgX1 allo act 7.73*, RGS4 inh inactive, MrgX1 ag inactive, MrgX1 antagonist inactive, MrgX1 allo conf inactive, HEK293 Ca flux inactive, HEK293 Ca counter inactive and HEK293 Ca cntr2 inactive.
For O=C(NCc1ccccn1)C1CCN(Cc2cnn(-c3ccccc3)c2-n2cccc2)CC1 the results were RGS4 pot inactive, MrgX1 allo act inactive, RGS4 inh inactive, MrgX1 ag inactive and MrgX1 antagonist inactive.
